Source: PubChem BioAssay (Sanford-Burnham Center for Chemical Genomics)
FLuc inhib CS = firefly luciferase enzyme inhibitors, primary screen, artefact control for luciferase-based inhibitor screens, biochemical, luminescence, ATPLite; 10 min; Luciferin 4-monooxygenase (Photinus pyralis), P08659; 200,000 compounds, 1.5% hits; inhibition, % at 10 µM;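 active means inhibition above about 50% when tested at 10 µM, limit read from the data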
Target sequence (P08659 whole entry, looked up): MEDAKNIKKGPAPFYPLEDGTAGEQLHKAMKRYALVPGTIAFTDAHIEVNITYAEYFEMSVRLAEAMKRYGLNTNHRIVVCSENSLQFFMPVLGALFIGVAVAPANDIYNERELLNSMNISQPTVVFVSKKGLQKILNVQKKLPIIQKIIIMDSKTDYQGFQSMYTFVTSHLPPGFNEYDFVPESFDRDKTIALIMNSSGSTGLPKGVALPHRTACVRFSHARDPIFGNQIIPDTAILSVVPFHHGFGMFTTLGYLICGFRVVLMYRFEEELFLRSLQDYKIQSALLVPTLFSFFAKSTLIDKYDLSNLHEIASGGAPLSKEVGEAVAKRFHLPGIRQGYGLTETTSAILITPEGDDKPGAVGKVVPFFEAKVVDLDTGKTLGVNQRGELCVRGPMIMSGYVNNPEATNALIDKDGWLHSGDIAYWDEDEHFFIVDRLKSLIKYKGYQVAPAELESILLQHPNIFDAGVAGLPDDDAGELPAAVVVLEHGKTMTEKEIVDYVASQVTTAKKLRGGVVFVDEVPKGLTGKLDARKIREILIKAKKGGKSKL
C8 TRAIL sens = viability loss with TRAIL in NB7+C8 cells, primary screen, TRAIL sensitizer project, cell-based, ATPlite luminescence; inhibition (viability loss, TRAIL sensitization), % at 10 µM; 360,000 compounds, 1% hits;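 active means compounds causing at least 50% loss of cell viability in the single-dose screen, relative to plate controls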
PPC-1+TRAIL kill = compounds killing PPC-1 cancer cells with TRAIL present, primary screen, TRAIL potentiator project, ATPLite luminescence, uHTS; PPC-1 cells + TRAIL, ATPLite viability luminescence; cell killing (% activity), % at 4 µM or 5 µM; 220,000 compounds, 0.41% hits;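 active means cell killing above 50% in the first pass at 4 µM, then a duplicate retest at 5 µM averaging 50% or more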;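 further: plate controls were cells with TRAIL plus DMSO for no effect and medium-only wells lacking cells for full effect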
FLuc stim CS = FLuc activators, initial screening, artefact control for FLuc-dependent activation tests, biochemical, ATPlite luminescence. activation factor at 10 µM. 200,000 tested, under 10 active. Luciferin 4-monooxygenase (Photinus pyralis), P08659. AID 1027, 2008. ATPlite luciferase biochemical, 10 min; 0 = ATP-free wells, 1 = DMSO control;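 active means luciferase activation factor, scaled between plate controls, of at least 2 with compound at 10 µM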
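test system = cell-free luciferase reagent | medium = PBS as buffer for the ATP substrate | dosing = test compounds dosed from 2 mM stocks in 100% DMSO | incubation = 10 min at ambient temperature | detection = luminescence measurement of luciferase light output | benchmarks = low control with PBS replacing ATP, high control enzyme plus ATP without compound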
Starred values were filed as active, the others as inactive. Rows were chosen to be rich in hits. Some 1.5% of all compounds tested hit in one or more screens of this group.

For O=C(NCCc1ccccc1)c1cccnc1 the results were FLuc inhib CS 1.8, C8 TRAIL sens 7.8, PPC-1+TRAIL kill 24.2 and FLuc stim CS 1.
Screening CSc1ccc(/C=N/NC(=O)c2ccc(O)cc2)cc1 returned FLuc inhib CS 71.1*, C8 TRAIL sens 42.8, PPC-1+TRAIL kill 39.3 and FLuc stim CS 0.3.
`CN(C)c1ccc(N/C=C/C(=O)c2ccc(F)cc2)cc1` gave FLuc inhib CS 58.0*, C8 TRAIL sens 29.9, PPC-1+TRAIL kill 12.7 and FLuc stim CS 0.4.
Cc1ccc(N=Nc2c(O)c3ccccc3[nH]c2=O)c(S(=O)(=O)N(C)C)c1 was read as PPC-1+TRAIL kill 54.8*.
Screening O=C(N/N=C/c1ccc2c(c1)OCO2)c1ccc2c(c1)OCO2 returned C8 TRAIL sens 39.6.
`O=[N+]([O-])c1ccc(N/N=C/c2cccc(O)c2O)c(S(=O)(=O)N2CCOCC2)c1` gave FLuc inhib CS -3.9, C8 TRAIL sens 21.6, PPC-1+TRAIL kill 16.4 and FLuc stim CS 1.
Screening O=C1/C(=C\c2ccc(Cl)c(Cl)c2)CN(C(=O)CCN2CCOCC2)C/C1=C/c1ccc(Cl)c(Cl)c1 returned C8 TRAIL sens 92.6*.
For N/C(=N\OC(=O)c1ccc(Br)cc1)c1cccc([N+](=O)[O-])c1 the results were C8 TRAIL sens -3.3.
CCn1c(C)nc2cc(C(=O)N/N=C/c3cccc(O)c3O)ccc21 was read as FLuc inhib CS 66.3*, C8 TRAIL sens 51.7*, PPC-1+TRAIL kill 17.4 and FLuc stim CS 0.3.
Screening N#C/C(=N\Nc1cccc(F)c1)C(=N)N1CCCCCC1 returned FLuc inhib CS 62.3*, C8 TRAIL sens 25.9, PPC-1+TRAIL kill 29.6 and FLuc stim CS 0.4.
CCN(CC)CCC(=O)N1C/C(=C/c2ccccc2)C(=O)/C(=C\c2ccccc2)C1 was read as C8 TRAIL sens 92.8*.
COc1cccc(NC(=O)c2ccc3c(c2)CCCC3)c1 was read as C8 TRAIL sens 64.9*.
Screening Cc1ccc(/C=N/N=C/c2ccc(C)cc2)cc1 returned FLuc inhib CS 12.5, C8 TRAIL sens -3.9, PPC-1+TRAIL kill 18.2 and FLuc stim CS 0.9.
For Cc1cccc(NC2=C/C(=N/S(=O)(=O)c3cccs3)c3ccccc3C2=O)c1 the results were FLuc inhib CS 14.4, C8 TRAIL sens 95.4*, PPC-1+TRAIL kill 51.2* and FLuc stim CS 0.9.
COC(=O)c1cc(C)nc2c1C(=O)C(=O)C=C2N1CCOCC1 was read as C8 TRAIL sens 92.1*.
`COC(=O)c1c(C)[nH]c(C(=O)OCC(=O)c2ccc(C)s2)c1C` gave C8 TRAIL sens 16.8.
Screening Cc1[nH]n(-c2ccccc2)c(=O)c1C1(C(F)(F)F)C(=O)N(c2ccc(F)cc2)C2=C1C(=O)CC(C)(C)C2 (configuration not stated) returned FLuc inhib CS -4.4, C8 TRAIL sens -5.7, PPC-1+TRAIL kill 29.5 and FLuc stim CS 1.
Screening COc1ccccc1OCCNC(=O)CNC(=O)c1ccc2c(c1)OCO2 returned C8 TRAIL sens 8.3.
`O=C(NCCS(=O)(=O)NCc1ccccc1)c1ccc2c(c1)OCO2` gave C8 TRAIL sens 2.0.
For O=C(NC1=NCCS1)c1ccccc1Cl the results were C8 TRAIL sens -9.8.
Cc1ccc(S(=O)(=O)N2C[C@H]3[C@H]4C(=O)N(Cc5ccccc5)C(=O)[C@H]4CC(=O)[C@H]3[C@@H]2c2cccc3ccccc23)cc1 was read as C8 TRAIL sens 32.7.
O=C(Nc1cccc(-n2cnnn2)c1)c1cc(Cl)nc(Cl)c1 was read as C8 TRAIL sens -9.0.
`CCCCc1c(C)c(C#N)c2[nH]c3ccccc3n2c1=O` gave FLuc inhib CS -3.6, C8 TRAIL sens 4.1, PPC-1+TRAIL kill 14.6 and FLuc stim CS 1.
CCOc1ccc(C(=O)NCCc2ccccc2)cc1 was read as FLuc inhib CS 72.8*, C8 TRAIL sens 41.2, PPC-1+TRAIL kill 42.6 and FLuc stim CS 0.3.
For Cc1ccc(S(=O)(=O)N2CCC(C(=O)NCc3ccncc3)CC2)cc1 the results were FLuc inhib CS -5.2, C8 TRAIL sens -8.2, PPC-1+TRAIL kill -13.1 and FLuc stim CS 1.1.
Cc1ccc(C)c(NC(=O)c2ccc3ccccc3n2)c1 was read as FLuc inhib CS 56.2*, C8 TRAIL sens 48.0, PPC-1+TRAIL kill 37.4 and FLuc stim CS 0.4.
`CCCn1c(C)cc(C(=O)COC(=O)c2nccnc2N)c1C` gave FLuc inhib CS 78.1*, C8 TRAIL sens 34.0, PPC-1+TRAIL kill 12.6 and FLuc stim CS 0.2.
`COC1=C(C)C(=O)C2=C(C1=O)C1C3CC4=C(C(=O)C(OC)=C(C)C4=O)C(CNC(=O)C(C)=O)N3C(C#N)C(C2)N1C` (configuration not stated) gave C8 TRAIL sens 85.7*.
Cc1ccc(CSc2nnc(-c3cccnc3)o2)cc1 was read as FLuc inhib CS -6.8, C8 TRAIL sens 54.1*, PPC-1+TRAIL kill -8.3 and FLuc stim CS 1.1.
For COc1ccc(-c2cc(C(=O)N3CCCC3)c3ccccc3n2)cc1 the results were C8 TRAIL sens 34.0.
For O=c1oc(-c2ccccc2)nc2sc3c(c12)CCC3 the results were FLuc inhib CS 25.6, C8 TRAIL sens -0.1, PPC-1+TRAIL kill 19.2 and FLuc stim CS 0.7.
`Cc1cccc(NC(=O)c2nc[nH]c2C(=O)NCCCCCNC(=O)OC(C)(C)C)c1` gave C8 TRAIL sens 32.7.
Cc1cc(C(=O)N/N=C/c2c(C)nn(-c3ccccc3)c2C)n[nH]1 was read as C8 TRAIL sens 11.6 and PPC-1+TRAIL kill 13.7.
`COc1ccc(C2C(C(=O)N3CCC(C)CC3)c3ccccc3C(=O)N2C)cc1` (configuration not stated) gave FLuc inhib CS -6.3, C8 TRAIL sens 54.0*, PPC-1+TRAIL kill 3.3 and FLuc stim CS 1.1.
Screening O=C(Nc1ccccc1)N1CCCC(CNS(=O)(=O)Cc2ccccc2)C1 (configuration not stated) returned FLuc inhib CS -1.7, C8 TRAIL sens -9.8, PPC-1+TRAIL kill -19.5 and FLuc stim CS 1.
O=C(Cn1nnc(-c2ccccc2Cl)n1)N/N=C/c1ccc(-c2cccc(Cl)c2)o1 was read as FLuc inhib CS -7.3, C8 TRAIL sens -7.6, PPC-1+TRAIL kill 35.7 and FLuc stim CS 1.1.
`O=C(NC1=NCCS1)c1csc2ccccc12` gave FLuc inhib CS 55.0*, C8 TRAIL sens 30.3, PPC-1+TRAIL kill 20.3 and FLuc stim CS 0.4.
`O=C(NC1=NCCS1)c1cccs1` gave FLuc inhib CS -4.2, C8 TRAIL sens 44.9*, PPC-1+TRAIL kill -0.3 and FLuc stim CS 1.
Screening Cc1ccc(C)c(NC(=O)c2cc([N+](=O)[O-])cc([N+](=O)[O-])c2)c1 returned C8 TRAIL sens -7.3.
Screening CC(C)c1cc(C(F)(F)F)nc(NNc2nc(C(C)C)cc(C(F)(F)F)n2)n1 returned C8 TRAIL sens -11.3.
Screening CSc1ncc(C(=O)Nc2cccnc2)c(C(F)(F)F)n1 returned C8 TRAIL sens -13.9.
`COc1cccc(C=Nc2ccc3c(c2)OCCO3)c1O` gave FLuc inhib CS 96.0*, C8 TRAIL sens 6.0, PPC-1+TRAIL kill 16.7 and FLuc stim CS 0.
Screening CCCn1c(C)cc(C(=O)COC(=O)c2cc(S(=O)(=O)NCC(C)C)c(Cl)cc2Cl)c1C returned FLuc inhib CS -3.5, C8 TRAIL sens 94.0*, PPC-1+TRAIL kill -10.9 and FLuc stim CS 1.
Screening Clc1ccc2c(c1)[C@H]1OCC[C@H]1[C@@H](c1ccco1)N2 returned FLuc inhib CS 58.9*, C8 TRAIL sens 12.5, PPC-1+TRAIL kill 14.2 and FLuc stim CS 0.4.
